Measurements: paper PMC11577639 (Journal of medicinal chemistry, 2024)
Where two headings read alike, the source gives them in different places.

Assays:
[1] = SH-SY5Y cytotoxicity assay; format: cell-based, human; conditions: human, SH-SY5Y neuroblastoma cells
[2] = system: Human neuronal SH-SY5Y cells (ATCC CRL-2266); assay: SH-SY5Y cytotoxicity assay; format: cell-based; conditions: Table 3; SH-SY5Y CC50 / Nf69 EC50
[3] = system: N. fowleri (Nf69 strain, ATCC 30215) trophozoites; assay: N. fowleri Nf69 dose-response growth inhibition; format: cell-based, Naegleria fowleri
Plasma protein binding = format: in vitro ADME; conditions: CD-1 mouse
Outline: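 96-well equilibrium dialysis against CD-1 male mouse plasma (EDTA-K2), test compound on donor side in triplicate, dialysis buffer on receiver side. Incubated 4 h at 37 °C, 5% CO2, slow shaking. Both sides sampled, diluted in acetonitrile containing tolbutamide, labetalol, metformin and internal standard, centrifuged and analysed by LC-MS/MS. Warfarin as positive control.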

[4] = BBB parallel artificial membrane permeation assay; format: in vitro ADME; conditions: for BBB PAMPA CNS class: classified against positive and negative controls
Outline: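 Porcine polar brain lipid in dodecane coated on filter membrane. Test compound from DMSO stock diluted in PBS pH 7.4 in donor wells, PBS acceptor, room temperature incubation. Donor and filter-well concentrations measured by HPLC. Verapamil, clonidine, hydrocortisone and theophylline as […]. Pe > 15 nm/s scored CNS+, ≤ 15 CNS-.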

Mouse pharmacokinetics = format: in vivo, female CD-1 mice; conditions: female, CD-1, mouse, plasma, iv, 11 mg/kg
Outline: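 Female CD-1 mice, n = 3/group. First study: single IV 11.1 mg/kg or PO 10.7 mg/kg (fasted), 10% NMP/20% cremophor EL/70% water, plasma at 0.5, 2, 4, 8, 12 h, brain homogenised in MeOH/PBS at 12 h. Second: fasted, IP 44 mg/kg suspension in 10% DMSO/30% cremophor EL/60% water, plasma at 2 and 4 h. LC-MS/MS, verapamil internal standard. LLOQ 1 ng/mL plasma, 10 ng/g brain.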

Mouse plasma stability = format: in vitro ADME; conditions: male, CD-1, mouse
Outline: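 Test compound added from DMSO stock to CD-1 mouse plasma (EDTA-K2, ≥20 male donors). Incubated at 37 °C for 0, 10, 30, 60 or 120 min. Protein precipitated with tolbutamide and labetalol in acetonitrile, then shaken and centrifuged. Supernatant diluted in water and analysed by LCMS with internal standard. Enalapril maleate, bisacodyl and procaine HCl as controls.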

CN1CCC[C@H]2c3nc4ccc(C(F)(F)F)cc4c(=O)n3CC[C@@H]21 [trans-15b-ent-2, (4aS,13bR)-4-Methyl-10-(trifluoromethyl)-1,2,3,4,4a,5,6,13b-octahydro-8H-[1,6]naphthyridino[5,6-b]quinazolin-8-one]
CC50 at 72 h [1]: > 20 µM
SI (selectivity index, CC50/EC50) [2]: >4.7

COc1cc2nc3n(c(=O)c2cc1Cl)CC[C@@H]1[C@@H]3CCCN1CC(C)C (single isomer, unassigned) [trans-62b-ent-1]
SI (selectivity index, CC50/EC50) [2]: >32.3

CN1CCC[C@H]2c3nc4ccc(Cl)cc4c(=O)n3CC[C@@H]21 [trans-16b-ent-2, (4aS,13bR)-10-Chloro-4-methyl-1,2,3,4,4a,5,6,13b-octahydro-8H-[1,6]naphthyridino[5,6-b]quinazolin-8-one]
CC50 at 72 h [1]: > 20 µM
SI (selectivity index, CC50/EC50) [2]: >5.0

CN1CC[C@H]2c3nc4ccc(Cl)cc4c(=O)n3CC[C@H]21 (racemic) [31a, (±)-(3aR,12bR)-9-Chloro-3-methyl-2,3,3a,4,5,12b-hexahydropyrrolo[3′,2′:3,4]pyrido[2,1-b]quinazolin-7(1H)-one]
EC50 ([3]; read-out: EC50, N. fowleri Nf69, tested up to 10 μM): > 10 µM

CCCCCCCCCCCCCCCCOP(=O)([O-])OCC[N+](C)(C)C [miltefosine, reference compound]
EC50 ([3]; Naegleria fowleri, ATCC30215): 35.7 ± 9.1 µM

CN1CCC[C@@H]2c3nc4ccc(Cl)cc4c(=O)n3CC[C@H]21 (racemic) [±−16b]
SI (selectivity index, CC50/EC50) [2]: >20.0

COc1cc2nc3n(c(=O)c2cc1Cl)CC[C@@H]1[C@@H]3CCCN1CC1COC1 [trans-57b-ent-1, (4aR,13bS)-10-Chloro-11-methoxy-4-(oxetan-3-ylmethyl)-1,2,3,4,4a,5,6,13b-octahydro-8H-[1,6]naphthyridino[5,6-b]-quinazolin-8-one]
plasma protein binding (Plasma protein binding): 74% bound
SI (selectivity index, CC50/EC50) [2]: >40.8
BBB PAMPA, Peavg ([4]; averaged data from duplicate runs, 4 h): 18.2 ×10⁻⁶ cm/s
BBB PAMPA CNS class [4]: CNS+ (Pe > 15 nm/s = CNS+)

CN1CCC[C@@H]2c3nc4cc(Cl)c(Cl)cc4c(=O)n3CC[C@H]21 (racemic) [±−21b, (±)-(4aR,13bS)-10,11-Dichloro-4-methyl-1,2,3,4,4a,5,6,13b-octahydro-8H-[1,6]naphthyridino[5,6-b]quinazolin-8-one]
SI (selectivity index, CC50/EC50) [2]: >100

COc1cc2nc3n(c(=O)c2cc1Cl)CC[C@H]1[C@H]3CCCN1CC1COC1 (single isomer, unassigned) [trans-57b-ent-2]
clearance at 12 h (Mouse pharmacokinetics): 40.8 ± 7.6 mL/min/kg
plasma protein binding (Plasma protein binding): 74% bound
half-life (Mouse plasma stability): > 4.82 h
BBB PAMPA CNS class [4]: CNS+ (Pe > 15 nm/s = CNS+)

CN1CCC[C@@H]2c3nc4ccc(C(F)(F)F)cc4c(=O)n3CC[C@H]21 (single isomer, unassigned) [trans-15b-ent-1]
SI (selectivity index, CC50/EC50) [2]: >80.0

CN1CCC[C@@H]2c3nc4ccc(C(F)(F)F)cc4c(=O)n3CC[C@H]21 (racemic) [±−15b, (±)-(4aR,13bS)-4-Methyl-10-(trifluoromethyl)-1,2,3,4,4a,5,6,13b-octahydro-8H-[1,6]naphthyridino[5,6-b]-quinazolin-8-one]
SI (selectivity index, CC50/EC50) [2]: >18.2

CN1CCC[C@@H]2c3nc4ccc(Cl)cc4c(=O)n3CC[C@H]21 (single isomer, unassigned) [trans-16b-ent-1]
SI (selectivity index, CC50/EC50) [2]: >71.4

CN1CCC[C@H]2c3nc4cc(Cl)c(Cl)cc4c(=O)n3CC[C@@H]21 [trans-21b-ent-2, (4aS,13bR)-10,11-Dichloro-4-methyl-1,2,3,4,4a,5,6,13b-octahydro-8H-[1,6]naphthyridino[5,6-b]quinazolin-8-one]
CC50 at 72 h [1]: > 20 µM
SI (selectivity index, CC50/EC50) [2]: >7.7
